Test results reported in ChEMBL document CHEMBL1150647, “New diarylheptanoids from the stems of Carpinus cordata” (J Nat Prod, 2002).
Values after ≈ are worked out from the molar mass of the structure shown.

Test system: Radical scavenging activity
Assay: Antioxidant activity assessed as DPPH free radical scavenging activity after 30 mins
Assay type: functional
Procedure, shortened: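 Test samples in EtOH mixed with 100 µM ethanolic DPPH and incubated at 37 °C for 30 min. Absorbance was read at 515 nm. Percent inhibition was calculated against an ethanol-treated control. IC50 is the sample concentration that scavenges 50% of DPPH radicals.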

IC50 [µg/mL] | Structure (SMILES)
> 100 | COC(=O)c1cc(O)c(O[C@@H]2O[C@H](CO)[C@@H](O)[C@H](O)[C@H]2O)c(O)c1
4.9 (≈ 9.83 µM) | COC(=O)c1cc(O)c(O)c(O[C@@H]2O[C@H](COC(=O)c3cc(O)c(O)c(O)c3)[C@@H](O)[C@H](O)[C@H]2O)c1
4.6 (≈ 13.3 µM) | COC(=O)c1cc(O)c(O)c(O[C@@H]2O[C@H](CO)[C@@H](O)[C@H](O)[C@H]2O)c1
80.2 (≈ 233 µM) | O=C1CCc2ccc(O)c(c2)-c2cc(ccc2O)C[C@H](O)[C@H](O)[C@H]1O [CARPINONTRIOL B]
> 100 | O=C1C[C@@H](O)[C@@H](O)Cc2ccc(O)c(c2)-c2cc(ccc2O)C[C@H]1O [CARPINONTRIOLS A]
> 100 | O=C1CC[C@H](O)Cc2ccc(O)c(c2)-c2cc(ccc2O)C[C@H]1O [CASUARINONDIOL]
2.7 (≈ 9.3 µM) | Oc1cc(O)c2c(c1)O[C@H](c1ccc(O)c(O)c1)[C@@H](O)C2 [CIANIDANOL]
4.9 (≈ 26.6 µM) | COC(=O)c1cc(O)c(O)c(O)c1 [GALLIC ACID METHYL ESTER]
16.2 (≈ 71 µM) | Oc1ccc(/C=C/c2cc(O)cc(O)c2)cc1 [RESVERATROL]

Structure (SMILES) | IC50 [µg/mL]
O=C(O[C@@H]1Cc2c(O)cc(O)cc2O[C@@H]1c1cc(O)c(O)c(O)c1)c1cc(O)c(O)c(O)c1 [EPIGALOCATECHIN GALLATE] | 2.7 (≈ 5.89 µM)
